Results published in ChEMBL document CHEMBL4732210, “Discovery of new phenyl sulfonyl-pyrimidine carboxylate derivatives as the potential multi-target drugs with effective anti-Alzheimer's action: Design, synthesis, crystal structure and in-vitro biological evaluation” (Eur J Med Chem, 2021).
The source made the active and inactive calls. The calls are words filed in the database; no cut-off is given here.

Experiments:
Homo sapiens = organism: Homo sapiens; assay: Selectivity index, ratio of IC50 for BuChE in human serum to IC50 for AChE in human erythrocytes measured by DTNB reagent based Ellman's method; assay type: cell-based
[1] = target: Amyloid-beta precursor protein (Homo sapiens) (UniProt P05067); assay: Inhibition of amyloid beta (1 to 42) (unknown origin) aggregation at 22 uM measured after 24 hrs by Transmission electron microscopy method
How it was run: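 Aβ1-42 (44 μM) co-incubated with compound (22 μM) at 37 °C for 24 h. 10 μL aliquots placed on carbon-coated copper grids, stained with 1% uranyl acetate, blotted and dried 15 min at room temperature. Fibril morphology imaged by […]TEM. Controls were Aβ1-42 alone at 37 °C for 24 h and Aβ1-42 alone at 0 h.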

[2] = target: Acetylcholinesterase (Homo sapiens) (UniProt P22303); assay: Inhibition of AChE in human erythrocytes assessed as inhibition of AChE-induced amyloid beta (1 to 42) aggregation by measuring reduced particle size at 10 uM measured after 48 hrs by Dynamic light scattering analysis; assay type: cell-based; settings: Erythrocyte
How it was run: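 Aβ1-42 with AChE (10 unit/mL) incubated with compound at 10 μM in PBS pH 7.4, in the dark for 48 h at 37 °C. Particle size distribution then measured by dynamic light scattering.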

MC65 = assay: Neuroprotective activity in human MC65 cells cultured in TC-deficient medium assessed as inhibition of TC-deficiency induced oxidative stress by measuring increase in cell viability at 1 to 80 uM measured after 12 hrs by MTT assay; assay type: functional, cell-based; settings: dose 1-80 µM
How it was run: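 MC65 cells grown in MEM, PBS-washed and resuspended in MEM, then seeded at 5×10⁴ cells/well with or without TC. Compounds (80–1 μM) added to TC-free wells and incubated 12 h at 37 °C. MTT (5 mg/ml) added for a further 4 h; formazan dissolved in DMSO:H₂O 1:1 and read at 570 nm. Viability expressed as % of +TC control. Triplicate wells, three runs.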

[3] = target: Acetylcholinesterase (Homo sapiens) (UniProt P22303); assay: Inhibition of AChE in human erythrocytes assessed as inhibition of AChE-induced amyloid beta(1 to 42) aggregation at Abeta42:compound concentration ratio of 10:20 measured after 48 hrs by thioflavin-T assay; assay type: cell-based; settings: Erythrocyte
How it was run: (§1)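 Aβ1-42 (stock in 1% ammonium hydroxide; final 10 μM) plus human erythrocyte AChE. Incubated 48 h at 37 °C with or without compound (5, 10, 20 μM; DMSO stock diluted in PBS pH 7.4). Then diluted in 50 mM glycine-NaOH pH 8.0 containing 5 μM thioflavin T. Fluorescence normalised to control; three separate experiments.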

[4] = target: Amyloid-beta precursor protein (Homo sapiens) (UniProt P05067); assay: Inhibition of self-induced amyloid beta (1 to 42) (unknown origin) aggregation assessed as reduced particle size at 10 uM measured after 48 hrs by Dynamic light scattering analysis
How it was run: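 Aβ1-42 stock (100 μM) in PBS pH 7.4, […], incubated with compound (10 μM) in the dark at 37 °C for 48 h. Particle size distribution then measured by dynamic light scattering.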

[5] = target: Acetylcholinesterase (Homo sapiens) (UniProt P22303); assay: Inhibition of AChE in human erythrocytes assessed as inhibition of AChE-induced amyloid beta(1 to 42) aggregation at Abeta42:compound concentration ratio of 10:10 measured after 48 hrs by thioflavin-T assay; assay type: cell-based; settings: Erythrocyte; how it was run: as §1
[6] = target: Acetylcholinesterase (Homo sapiens) (UniProt P22303); assay: Non-competitive inhibition of AChE in human erythrocytes assessed as decrease in Vmax with constant Km measured at 2 mins interval for 10 mins by Lineweaver-Burk plot analysis; assay type: cell-based; settings: Erythrocyte
How it was run: (§2)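 Human AChE kinetics in the Ellman DTNB assay. Inhibitor at 25, 50 and 100 nM, each with six ATCI concentrations, against an inhibitor-free series. Activity read every 2 min over 10 min. Km and Vmax from Michaelis–Menten non-linear regression; mechanism from Lineweaver–Burk plots; Ki from Dixon plot over four inhibitor concentrations and from slope/intercept replots. Triplicate.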

[7] = target: Acetylcholinesterase (Homo sapiens) (UniProt P22303); assay: Non-competitive inhibition of AChE in human erythrocytes assessed as ratio of Vmax to Km at 100 nM measured at 2 mins interval for 10 mins by Lineweaver-Burk plot analysis; assay type: cell-based; settings: Erythrocyte; how it was run: as §2
[8] = target: Acetylcholinesterase (Homo sapiens) (UniProt P22303); assay: Non-competitive inhibition of AChE in human erythrocytes assessed as ratio of Vmax to Km at 50 nM measured at 2 mins interval for 10 mins by Lineweaver-Burk plot analysis; assay type: cell-based; settings: Erythrocyte; how it was run: as §2
[9] = target: Acetylcholinesterase (Homo sapiens) (UniProt P22303); assay: Non-competitive inhibition of AChE in human erythrocytes assessed as ratio of Vmax to Km at 25 nM measured at 2 mins interval for 10 mins by Lineweaver-Burk plot analysis; assay type: cell-based; settings: Erythrocyte; how it was run: as §2

Amyloid-beta precursor protein (Homo sapiens), sequence (P05067 whole entry): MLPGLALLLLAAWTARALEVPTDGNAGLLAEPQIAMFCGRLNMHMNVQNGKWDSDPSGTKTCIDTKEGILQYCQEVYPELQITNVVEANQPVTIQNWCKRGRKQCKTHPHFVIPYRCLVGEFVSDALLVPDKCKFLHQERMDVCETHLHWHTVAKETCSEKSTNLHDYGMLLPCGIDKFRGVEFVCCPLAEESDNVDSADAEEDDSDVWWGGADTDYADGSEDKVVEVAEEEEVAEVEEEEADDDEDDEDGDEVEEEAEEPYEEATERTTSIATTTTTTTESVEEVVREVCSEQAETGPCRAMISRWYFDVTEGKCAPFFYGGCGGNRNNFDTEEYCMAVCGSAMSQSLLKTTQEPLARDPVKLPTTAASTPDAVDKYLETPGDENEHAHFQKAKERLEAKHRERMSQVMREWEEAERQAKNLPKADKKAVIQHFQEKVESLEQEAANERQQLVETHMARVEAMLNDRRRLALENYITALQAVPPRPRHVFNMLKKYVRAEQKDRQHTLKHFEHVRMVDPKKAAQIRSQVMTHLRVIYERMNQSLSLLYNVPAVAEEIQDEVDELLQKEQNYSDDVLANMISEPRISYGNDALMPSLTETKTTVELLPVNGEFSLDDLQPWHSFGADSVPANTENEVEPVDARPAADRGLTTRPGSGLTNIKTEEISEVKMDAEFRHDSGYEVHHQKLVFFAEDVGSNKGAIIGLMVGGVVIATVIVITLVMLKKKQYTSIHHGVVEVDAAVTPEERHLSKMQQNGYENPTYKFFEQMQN
Acetylcholinesterase (Homo sapiens), sequence (P22303 whole entry): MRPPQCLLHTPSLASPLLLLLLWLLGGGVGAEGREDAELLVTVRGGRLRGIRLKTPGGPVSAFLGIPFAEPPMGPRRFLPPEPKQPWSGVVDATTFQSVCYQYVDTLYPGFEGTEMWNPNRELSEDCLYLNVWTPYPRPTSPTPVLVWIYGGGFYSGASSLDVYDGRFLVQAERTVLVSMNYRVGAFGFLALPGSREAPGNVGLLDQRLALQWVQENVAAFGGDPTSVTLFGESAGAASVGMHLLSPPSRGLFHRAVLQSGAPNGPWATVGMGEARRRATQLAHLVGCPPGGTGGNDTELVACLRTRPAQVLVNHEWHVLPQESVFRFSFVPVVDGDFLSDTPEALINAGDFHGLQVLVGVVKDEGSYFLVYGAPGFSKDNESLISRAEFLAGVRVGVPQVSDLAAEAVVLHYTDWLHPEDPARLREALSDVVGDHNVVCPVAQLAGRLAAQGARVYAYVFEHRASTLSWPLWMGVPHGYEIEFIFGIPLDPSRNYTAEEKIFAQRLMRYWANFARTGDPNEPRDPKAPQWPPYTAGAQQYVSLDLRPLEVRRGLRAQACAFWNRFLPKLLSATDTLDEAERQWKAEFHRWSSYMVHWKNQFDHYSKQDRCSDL

CCOC(=O)c1c(C)nc(N2CCN(S(=O)(=O)c3ccc(NC(C)=O)c(OC)c3)CC2)nc1-c1ccc(OC)cc1
Ratio IC50 (Homo sapiens): 0.4

CCOC(=O)c1c(C)nc(N2CCN(S(=O)(=O)c3ccc(NC(C)=O)c(F)c3)CC2)nc1-c1ccc(OC)cc1
Ratio IC50 (Homo sapiens): 0.42

CCOC(=O)c1c(C)nc(N2CCN(S(=O)(=O)c3ccc(NC(C)=O)c(OC)c3)CC2)nc1-c1ccccc1
Ratio IC50 (Homo sapiens): 0.42

CCOC(=O)c1c(C)nc(N2CCN(S(=O)(=O)c3ccc(N)c(Cl)c3)CC2)nc1-c1ccc(OC)c(OC)c1
inhibition [1]: Active
inhibition [2]: Active
Activity (MC65): Active
inhibition [3]: 35.3%
inhibition [4]: Active
inhibition [5]: 22.2%
Ratio IC50 (Homo sapiens): 0.28

CCOC(=O)c1c(C)nc(N2CCN(S(=O)(=O)c3ccc(N)c(Cl)c3)CC2)nc1-c1ccccc1
Ratio IC50 (Homo sapiens): 0.57

CCOC(=O)c1c(C)nc(N2CCN(S(=O)(=O)c3ccc(N)c(Cl)c3)CC2)nc1-c1ccc(OC)cc1
Ratio IC50 (Homo sapiens): 0.43

CCOC(=O)c1c(C)nc(N2CCN(S(=O)(=O)c3ccc(NC(C)=O)c(Cl)c3)CC2)nc1-c1ccc(OC)c(OC)c1
inhibition [6]: Active
inhibition [1]: Active
Vmax/Km [7]: 0.056
inhibition [2]: Active
Vmax/Km [8]: 0.076
inhibition [3]: 51.3%
Vmax/Km [9]: 0.094
inhibition [4]: Active
inhibition [5]: 35.5%
Ratio IC50 (Homo sapiens): 0.23

CCOC(=O)c1c(C)nc(N2CCN(S(=O)(=O)c3ccc(NC(C)=O)c(Cl)c3)CC2)nc1-c1ccccc1
Ratio IC50 (Homo sapiens): 0.61

CCOC(=O)c1c(C)nc(N2CCN(S(=O)(=O)c3ccc(N)c(OC)c3)CC2)nc1-c1ccccc1
Ratio IC50 (Homo sapiens): 0.29

CCOC(=O)c1c(C)nc(N2CCN(S(=O)(=O)c3ccc(NC(C)=O)c(F)c3)CC2)nc1-c1ccccc1
Ratio IC50 (Homo sapiens): 0.35

CCOC(=O)c1c(C)nc(N2CCN(S(=O)(=O)c3ccc(N)c(F)c3)CC2)nc1-c1ccc(OC)cc1
Ratio IC50 (Homo sapiens): 0.64

CCOC(=O)c1c(C)nc(N2CCN(S(=O)(=O)c3ccc(NC(C)=O)cc3)CC2)nc1-c1ccc(OC)c(OC)c1
Ratio IC50 (Homo sapiens): 0.35

CCOC(=O)c1c(C)nc(N2CCN(S(=O)(=O)c3ccc(N)cc3)CC2)nc1-c1ccc(OC)cc1
Ratio IC50 (Homo sapiens): 0.33

CCOC(=O)c1c(C)nc(N2CCN(S(=O)(=O)c3ccc(N)c(OC)c3)CC2)nc1-c1ccc(OC)c(OC)c1
Ratio IC50 (Homo sapiens): 0.4

CCOC(=O)c1c(C)nc(N2CCN(S(=O)(=O)c3ccc(N)c(OC)c3)CC2)nc1-c1ccc(OC)cc1
Ratio IC50 (Homo sapiens): 0.36

CCOC(=O)c1c(C)nc(N2CCN(S(=O)(=O)c3ccc(N)cc3)CC2)nc1-c1ccc(OC)c(OC)c1
Ratio IC50 (Homo sapiens): 0.31

CCOC(=O)c1c(C)nc(N2CCN(S(=O)(=O)c3ccc(NC(C)=O)c(OC)c3)CC2)nc1-c1ccc(OC)c(OC)c1
Ratio IC50 (Homo sapiens): 0.38

CCOC(=O)c1c(C)nc(N2CCN(S(=O)(=O)c3ccc(NC(C)=O)c(F)c3)CC2)nc1-c1ccc(OC)c(OC)c1
Ratio IC50 (Homo sapiens): 0.41

CCOC(=O)c1c(C)nc(N2CCN(S(=O)(=O)c3ccc(NC(C)=O)cc3)CC2)nc1-c1ccccc1
Ratio IC50 (Homo sapiens): 0.54

CCOC(=O)c1c(C)nc(N2CCN(S(=O)(=O)c3ccc(N)c(F)c3)CC2)nc1-c1ccc(OC)c(OC)c1
Ratio IC50 (Homo sapiens): 0.37

CCOC(=O)c1c(C)nc(N2CCN(S(=O)(=O)c3ccc(NC(C)=O)c(Cl)c3)CC2)nc1-c1ccc(OC)cc1
Ratio IC50 (Homo sapiens): 0.4

CCOC(=O)c1c(C)nc(N2CCN(S(=O)(=O)c3ccc(NC(C)=O)cc3)CC2)nc1-c1ccc(OC)cc1
Ratio IC50 (Homo sapiens): 0.42
